# Laboratory results as given in ChEMBL document CHEMBL1121681, “Synthesis and antiviral activity of certain 9-beta-D-ribofuranosylpurine-6-carboxamides” (1981).
# Assays:
# Vero [1] = assay: In vitro antiviral activity against HSV-1 virus in (vero) V cells of african green monkey kidney / 320 toxic level; assay type: functional, Chlorocebus sabaeus
# [2] = test system: Laryngeal epithelioma cell line; assay: In vitro antiviral activity against HSV-1 virus in human laryngeal epithelioma cell line / 320 toxic level; assay type: functional
# [3] = test system: Laryngeal epithelioma cell line; assay: In vitro antiviral activity against vaccinia virus human laryngeal epithelioma cell line / 320 toxic level; assay type: functional
# Vero [4] = assay: In vitro antiviral activity against VSV virus in (vero) V cells of african green monkey kidney / 320 toxic level; assay type: functional, Chlorocebus sabaeus
# [5] = test system: Laryngeal epithelioma cell line; assay: In vitro antiviral activity against Para 3 virus in human laryngeal epithelioma cell line / 320 toxic level; assay type: functional
# Vero [6] = assay: In vitro antiviral activity against vaccinia virus in (vero) V cells of african green monkey kidney / 320 toxic level; assay type: functional, Chlorocebus sabaeus
# Vero [7] = assay: In vitro antiviral activity against Para 3 virus in (vero) V cells of african green monkey kidney / 320 toxic level; assay type: functional, Chlorocebus sabaeus
# Vero [8] = assay: In vitro antiviral activity against Cox B1 virus in (vero) V cells of african green monkey kidney / 320 toxic level; assay type: functional, Chlorocebus sabaeus
# [9] = test system: Laryngeal epithelioma cell line; assay: In vitro antiviral activity against VSV virus in human laryngeal epithelioma cell line / 320 toxic level; assay type: functional
# [10] = test system: Laryngeal epithelioma cell line; assay: In vitro antiviral activity against Cox B1 virus in human laryngeal epithelioma cell line / 320 toxic level; assay type: functional
# [11] = test system: Laryngeal epithelioma cell line; assay: In vitro antiviral activity against COXB1 virus in human laryngeal epithelioma cell line / 1000 toxic level; assay type: functional
# Vero [12] = assay: In vitro antiviral activity against COXB1 virus in (vero) V cells of african green monkey kidney; assay type: functional, Chlorocebus sabaeus
# Vero [13] = assay: In vitro antiviral activity against VSV virus in (vero) V cells of african green monkey kidney; assay type: functional, Chlorocebus sabaeus
# Vero [14] = assay: In vitro antiviral activity against V V virus in (vero) V cells of african green monkey kidney; assay type: functional, Chlorocebus sabaeus
# [15] = test system: Laryngeal epithelioma cell line; assay: In vitro antiviral activity against VSV virus in human laryngeal epithelioma cell line / 1000 toxic level; assay type: functional
# [16] = test system: Laryngeal epithelioma cell line; assay: In vitro antiviral activity against Para 3 virus in human laryngeal epithelioma cell line / 1000 toxic level; assay type: functional
# [17] = test system: Laryngeal epithelioma cell line; assay: In vitro antiviral activity against V V virus human laryngeal epithelioma cell line / 1000 toxic level; assay type: functional
# Vero [18] = assay: In vitro antiviral activity against HSV-1 virus in (vero) V cells of african green monkey kidney; assay type: functional, Chlorocebus sabaeus
# [19] = test system: Laryngeal epithelioma cell line; assay: In vitro antiviral activity against HSV-1 virus in human laryngeal epithelioma cell line / 1000 toxic level; assay type: functional
# Vero [20] = assay: Inhibition of growth of Pichinde virus in vero cells by administering 250 ug/mL of compound; assay type: functional, Chlorocebus sabaeus
# Summary of the method: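 Pichinde virus was adsorbed to Vero monolayers in 24-well cultures for 1 h at 37 °C. Cells were overlaid with agar containing compound dilutions and incubated at 37 °C with CO2. Plaques were counted after crystal violet staining to give inhibition of viral growth.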
# [21] = test system: Laryngeal epithelioma cell line; assay: In vitro antiviral activity against V V virus human laryngeal epithelioma cell line / 320 toxic level; assay type: functional
# Rift Valley fever virus [22] = assay: Inhibition of growth of Rift Valley fever virus in vero cells by administering 250 ug/mL of compound; assay type: functional, Chlorocebus sabaeus
# [23] = test system: Laryngeal epithelioma cell line; assay: In vitro antiviral activity against COXB1 virus in human laryngeal epithelioma cell line / 320 toxic level; assay type: functional
# Vero [24] = assay: In vitro antiviral activity against Para 3 virus in (vero) V cells of african green monkey kidney; assay type: functional, Chlorocebus sabaeus
# Vero [25] = assay: Inhibition of growth of Rift Valley fever virus in vero cells by administering 500 ug/mL of compound; assay type: functional, Chlorocebus sabaeus
# Rift Valley fever virus [26] = assay: Percent increase in survival rate of Rift Valley fever virus infected mice on day 21, by administering 50 (mg/kg)/day of compound; assay type: functional
# Vero [27] = assay: In vitro antiviral activity against HSV-1 virus in (vero) V cells of african green monkey kidney / 1000 toxic level; assay type: functional, Chlorocebus sabaeus
# Vero [28] = assay: In vitro antiviral activity against V V virus in (vero) V cells of african green monkey kidney / 1000 toxic level; assay type: functional, Chlorocebus sabaeus
# Vero [29] = assay: In vitro antiviral activity against VSV virus in (vero) V cells of african green monkey kidney / 1000 toxic level; assay type: functional, Chlorocebus sabaeus
# Vero [30] = assay: In vitro antiviral activity against COXB1 virus in (vero) V cells of african green monkey kidney / 1000 toxic level; assay type: functional, Chlorocebus sabaeus
# Vero [31] = assay: In vitro antiviral activity against Para 3 virus in (vero) V cells of african green monkey kidney / 1000 toxic level; assay type: functional, Chlorocebus sabaeus
# [32] = test system: Laryngeal epithelioma cell line; assay: In vitro antiviral activity against Para 3 virus in human laryngeal epithelioma cell line / 100 toxic level; assay type: functional
# [33] = test system: Laryngeal epithelioma cell line; assay: In vitro antiviral activity against Cox B1 virus in human laryngeal epithelioma cell line / 100 toxic level; assay type: functional
# [34] = test system: Laryngeal epithelioma cell line; assay: In vitro antiviral activity against Vaccinia virus human laryngeal epithelioma cell line / 100 toxic level; assay type: functional
# [35] = test system: Laryngeal epithelioma cell line; assay: In vitro antiviral activity against VSV virus in human laryngeal epithelioma cell line / 100 toxic level; assay type: functional
# Vero [36] = assay: In vitro antiviral activity against Vaccinia virus in (vero) V cells of african green monkey kidney / 320 toxic level; assay type: functional, Chlorocebus sabaeus
# [37] = test system: Laryngeal epithelioma cell line; assay: In vitro antiviral activity against HSV-1 virus in human laryngeal epithelioma cell line / 100 toxic level; assay type: functional
# Vero [38] = assay: In vitro antiviral activity against COXB1 virus in (vero) V cells; assay type: functional, Chlorocebus sabaeus
# [39] = test system: Laryngeal epithelioma cell line; assay: In vitro antiviral activity against COXB1 virus in human laryngeal epithelioma cell line; assay type: functional
# [40] = test system: Laryngeal epithelioma cell line; assay: In vitro antiviral activity against Para 3 virus in human laryngeal epithelioma cell line; assay type: functional
# [41] = test system: Laryngeal epithelioma cell line; assay: In vitro antiviral activity against HSV-1 virus in human laryngeal epithelioma cell line; assay type: functional
# Vero [42] = assay: In vitro antiviral activity against VSV virus in (vero) V cells; assay type: functional, Chlorocebus sabaeus
# [43] = test system: Laryngeal epithelioma cell line; assay: In vitro antiviral activity against VSV virus in human laryngeal epithelioma cell line; assay type: functional
# [44] = test system: Laryngeal epithelioma cell line; assay: In vitro antiviral activity against V V virus in human laryngeal epithelioma cell line; assay type: functional
# Rift Valley fever virus [45] = assay: Percent increase in survival rate of Rift Valley fever virus infected mice on day 21, by administering 100 (mg/kg)/day of compound; assay type: functional
compound,measurement,setting,value
Nc1ncnc2c(N[C@@H]3O[C@H](CO)[C@@H](O)[C@@H]3O)ncnc12,Virus rating,Vero [1],0.8
same,Virus rating,[2],1.6
same,Virus rating,[3],1.3
same,Virus rating,Vero [4],0.6
same,Virus rating,[5],1.5
same,Virus rating,Vero [6],1.4
same,Virus rating,Vero [7],0.7
same,Virus rating,Vero [8],0.6
same,Virus rating,[9],1.5
same,Virus rating,[10],1
OC[C@H]1O[C@@H](n2cnc3c(Cl)ncnc32)[C@H](O)[C@@H]1O,Virus rating,[11],1
same,Virus rating,Vero [12],0.4
same,Virus rating,Vero [13],0.5
same,Virus rating,Vero [14],1.5
same,Virus rating,[15],0.3
same,Virus rating,[16],1.3
same,Virus rating,[17],0.8
same,Virus rating,Vero [18],0.9
same,Virus rating,[19],0.6
NC(=O)c1ncnc2c1ncn2C1O[C@H](CO)[C@@H](O)[C@H]1O (stereo partly drawn),Virus rating,[2],0.6
same,Inhibition,Vero [20],90%
same,Virus rating,Vero [12],0.4
same,Virus rating,[5],1.4
same,Virus rating,Vero [13],0
same,Virus rating,Vero [14],1.5
same,Virus rating,[21],1.1
same,Inhibition,Rift Valley fever virus [22],90%
same,Virus rating,[23],0.9
same,Virus rating,Vero [24],0
same,Inhibition,Vero [25],99%
same,ILS,Rift Valley fever virus [26],55%
same,Virus rating,[9],1.2
same,Virus rating,Vero [18],0.6
N#Cc1ncnc2c1ncn2C1O[C@H](CO)[C@@H](O)[C@H]1O (stereo partly drawn),Virus rating,[2],0.8
same,Virus rating,Vero [27],0.4
same,Virus rating,[5],1.2
same,Virus rating,Vero [28],1
same,Virus rating,Vero [29],0
same,Virus rating,[21],1
same,Virus rating,[23],1
same,Virus rating,Vero [30],0
same,Virus rating,[9],0.8
same,Virus rating,Vero [31],0
NC(=S)c1ncnc2c1ncn2C1O[C@H](CO)[C@@H](O)[C@H]1O (stereo partly drawn),Virus rating,[32],1.3
same,Virus rating,Vero [1],1.1
same,Virus rating,[33],1.1
same,Virus rating,Vero [4],0.5
same,Virus rating,[34],1.2
same,Virus rating,[35],0.7
same,Virus rating,Vero [8],1
same,Virus rating,Vero [36],0.8
same,Virus rating,[37],0.4
OC[C@H]1OC(n2cnc3c(I)ncnc32)[C@H](O)[C@@H]1O (stereo partly drawn),Virus rating,[2],1.6
same,Virus rating,Vero [27],1
same,Virus rating,[5],0.6
same,Virus rating,Vero [28],1.2
same,Virus rating,Vero [29],0
same,Virus rating,[21],0.8
same,Virus rating,[23],1
same,Virus rating,Vero [30],0.1
same,Virus rating,[9],0.9
same,Virus rating,Vero [31],0.7
NC(=O)c1ncn([C@@H]2O[C@H](CO)[C@@H](O)[C@H]2O)n1 [RIBAVIRIN],Virus rating,Vero [38],0.6
same,Virus rating,[39],1.1
same,Virus rating,[40],1.4
same,Virus rating,[41],1.2
same,Virus rating,Vero [14],1.2
same,Virus rating,Vero [24],1.3
same,Virus rating,Vero [42],0.8
same,Virus rating,[43],1.6
same,Virus rating,Vero [18],0.6
same,Virus rating,[44],1.2
same,ILS,Rift Valley fever virus [45],70%
